Assay results: ChEMBL document CHEMBL1154942, “Design, synthesis and evaluation of carbamate-modified (-)-N(1)-phenethylnorphysostigmine derivatives as selective butyrylcholinesterase inhibitors” (Bioorg Med Chem Lett, 2010)

Columns and labels:
Cholinesterase = Cholinesterase (Mus musculus, UniProt Q03311); assay: Inhibition of mouse serum BChE after 1 hr by modified Ellman's colorimetric method
How it was run: (§1)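 Enzyme from mouse serum extract. Compounds preincubated with enzyme 1 h at 37 °C, then butyrylthiocholine plus DTNB added. Absorbance read at 415 nm at 2 min intervals. Activity expressed as percent of DMSO solvent control. Seven concentrations tested. IC50 from nonlinear regression of sigmoidal dose–response, accepted only if r² ≥ 0.95. Mean of at least four independent measurements.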

Acetylcholinesterase = target: T1, Acetylcholinesterase (Mus musculus, UniProt P21836); assay: Inhibition of mouse brain AChE after 1 hr by modified Ellman's colorimetric method
T1 sequence (P21836 whole entry): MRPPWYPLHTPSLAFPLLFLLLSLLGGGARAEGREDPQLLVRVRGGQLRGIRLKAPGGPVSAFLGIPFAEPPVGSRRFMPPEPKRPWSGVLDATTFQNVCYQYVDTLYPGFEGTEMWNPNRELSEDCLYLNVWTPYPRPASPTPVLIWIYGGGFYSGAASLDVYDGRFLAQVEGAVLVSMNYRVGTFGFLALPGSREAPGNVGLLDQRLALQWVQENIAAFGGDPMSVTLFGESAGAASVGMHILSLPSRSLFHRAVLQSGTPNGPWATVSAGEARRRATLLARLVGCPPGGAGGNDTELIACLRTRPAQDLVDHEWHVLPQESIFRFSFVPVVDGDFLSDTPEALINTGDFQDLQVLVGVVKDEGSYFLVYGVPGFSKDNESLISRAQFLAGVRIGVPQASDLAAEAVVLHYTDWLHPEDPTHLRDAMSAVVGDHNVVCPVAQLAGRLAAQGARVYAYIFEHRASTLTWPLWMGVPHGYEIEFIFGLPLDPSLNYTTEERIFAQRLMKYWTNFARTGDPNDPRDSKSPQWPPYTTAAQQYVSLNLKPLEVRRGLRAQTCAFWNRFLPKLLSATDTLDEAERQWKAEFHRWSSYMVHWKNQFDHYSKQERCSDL
How it was run: as §1, with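 “brain” for “serum”, “acetylthiocholine” for “butyrylthiocholine”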

Cholinesterase, sequence (Q03311 whole entry): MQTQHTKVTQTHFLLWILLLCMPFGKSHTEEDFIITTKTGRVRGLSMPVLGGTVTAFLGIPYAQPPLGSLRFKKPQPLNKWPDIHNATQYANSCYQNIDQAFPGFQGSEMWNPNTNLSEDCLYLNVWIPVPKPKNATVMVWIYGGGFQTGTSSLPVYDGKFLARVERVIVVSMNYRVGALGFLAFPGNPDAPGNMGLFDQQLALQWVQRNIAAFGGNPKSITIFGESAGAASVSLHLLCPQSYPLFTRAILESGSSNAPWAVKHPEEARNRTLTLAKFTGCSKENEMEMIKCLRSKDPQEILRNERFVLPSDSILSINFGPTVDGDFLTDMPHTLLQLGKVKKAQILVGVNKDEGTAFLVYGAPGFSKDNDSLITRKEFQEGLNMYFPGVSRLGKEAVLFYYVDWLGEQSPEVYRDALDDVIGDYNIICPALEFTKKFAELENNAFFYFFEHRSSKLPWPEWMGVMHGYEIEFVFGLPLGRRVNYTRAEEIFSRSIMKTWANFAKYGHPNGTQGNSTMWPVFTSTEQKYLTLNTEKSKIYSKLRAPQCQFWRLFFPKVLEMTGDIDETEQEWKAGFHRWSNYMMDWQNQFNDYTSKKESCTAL

SMILES | IC50 (Cholinesterase) [µM] | IC50 (Acetylcholinesterase) [µM]
CN1c2ccc(OC(=O)Nc3ccc(Cl)cc3)cc2[C@]2(C)CCN(CCc3ccccc3)[C@H]12 | 0.37 | > 100
CN1c2ccc(OC(=O)Nc3ccc(C(C)(C)C)cc3)cc2[C@]2(C)CCN(CCc3ccccc3)[C@H]12 | 0.43 | 15
CCCCCCNC(=O)Oc1ccc2c(c1)[C@]1(C)CCN(CCc3ccccc3)[C@@H]1N2C | 0.014 | 0.97
CN1c2ccc(OC(=O)Nc3ccccc3)cc2[C@]2(C)CCN(CCc3ccccc3)[C@H]12 | 0.34 | 1.6
CN(C)c1ccc(NC(=O)Oc2ccc3c(c2)[C@]2(C)CCN(CCc4ccccc4)[C@@H]2N3C)cc1 | 0.079 | > 100
CN1c2ccc(OC(=O)NC3CCCCC3)cc2[C@]2(C)CCN(CCc3ccccc3)[C@H]12 | 0.022 | 5.6
CN1c2ccc(OC(=O)NCC3CCCCC3)cc2[C@]2(C)CCN(CCc3ccccc3)[C@H]12 | 0.0018 | 2.5
CCCCc1ccc(NC(=O)Oc2ccc3c(c2)[C@]2(C)CCN(CCc4ccccc4)[C@@H]2N3C)cc1 | 0.98 | 48
CN1c2ccc(OC(=O)Nc3ccc(-c4ccccc4)cc3)cc2[C@]2(C)CCN(CCc3ccccc3)[C@H]12 | 1.1 | > 100
CN1c2ccc(OC(=O)Nc3ccc4ccccc4c3)cc2[C@]2(C)CCN(CCc3ccccc3)[C@H]12 | 0.58 | 44
COc1ccc(NC(=O)Oc2ccc3c(c2)[C@]2(C)CCN(CCc4ccccc4)[C@@H]2N3C)cc1 | 0.083 | 33
CCCCCCOc1ccc(NC(=O)Oc2ccc3c(c2)[C@]2(C)CCN(CCc4ccccc4)[C@@H]2N3C)cc1 | 1.4 | > 100
CC(=O)c1ccc(NC(=O)Oc2ccc3c(c2)[C@]2(C)CCN(CCc4ccccc4)[C@@H]2N3C)cc1 | 5.9 | > 100
CN1c2ccc(OC(=O)Nc3ccc([N+](=O)[O-])cc3)cc2[C@]2(C)CCN(CCc3ccccc3)[C@H]12 | 6.7 | > 100
CN1c2ccc(OC(=O)NCc3ccccc3)cc2[C@]2(C)CCN(CCc3ccccc3)[C@H]12 | 0.0066 | 0.18
CN1c2ccc(OC(=O)NCCc3ccccc3)cc2[C@]2(C)CCN(CCc3ccccc3)[C@H]12 | 0.016 | 0.45
CN1c2ccc(OC(=O)Nc3ccc(Oc4ccccc4)cc3)cc2[C@]2(C)CCN(CCc3ccccc3)[C@H]12 | 2 | > 100
COc1ccc(NC(=O)Oc2ccc3c(c2)[C@]2(C)CCN(CCc4ccccc4)[C@@H]2N3C)cc1OC | 0.097 | 11
CN1c2ccc(OC(=O)Nc3ccc4c(c3)OCO4)cc2[C@]2(C)CCN(CCc3ccccc3)[C@H]12 | 0.1 | 1.9
CNC(=O)Oc1ccc2c(c1)[C@]1(C)CCN(CCc3ccccc3)[C@@H]1N2C | 0.01 | 0.17
CC(C)c1ccc(NC(=O)Oc2ccc3c(c2)[C@]2(C)CCN(CCc4ccccc4)[C@@H]2N3C)cc1 [PHENETHYLCYMSERINE] | 0.54 | > 100
CNC(=O)Oc1ccc2c(c1)[C@]1(C)CCN(C)[C@@H]1N2C [PHYSOSTIGMINE] | 0.28 | 0.04
